Assay [1] concerns K562. The experiment in a line: Antiproliferative activity against human K562 cells. Type of assay: functional, cell-based. A digest of the protocol: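 K562 cells were seeded at 30,000 cells/mL in medium with 10% FBS, penicillin and streptomycin. They were cultured with or without test compounds at the indicated concentrations. Cell number per mL was counted with a Coulter counter on different days after culture set-up.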

Assay [2] has as its system K562. The experiment in a line: Induction of erythroid differentiation in human K562 cells assessed as benzidine-positive cells after 6 days. It is filed as functional. On the set-up: concentration or dose not given beside the values. In a few lines:
(§1)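 K562 cells were seeded at 30,000 cells/mL in medium with 10% FBS and antibiotics, then exposed to compounds at the indicated concentrations for a 6-day induction period. Hemoglobin-containing cells were scored by benzidine staining and expressed as % benzidine-positive cells. Values are mean ± SD of three independent experiments.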

Assay [3] deals with K562. The experiment in a line: Induction of erythroid differentiation in human K562 cells assessed as benzidine-positive cells at 0.5 mM after 6 days. It is filed as functional. A digest of the protocol: as §1
Assay [4] relates to K562. The assay can be described thus: Induction of erythroid differentiation in human K562 cells assessed as benzidine-positive cells at 20 mM after 6 days. It is filed as functional. In a few lines:
as §1

The subject of assay [5] is K562. The experiment in a line: Induction of erythroid differentiation in human K562 cells assessed as benzidine-positive cells at 0.75 mM after 6 days. Type of assay: functional. In a few lines:
(§2)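 Erythroid induction was measured with compound combined with a sub-optimal concentration of ara-C. K562 cells were seeded at 30,000 cells/mL in medium with 10% FBS and antibiotics and co-treated for 6 days. Read-out was % benzidine-positive (hemoglobin-containing) cells, given as mean ± SD of three independent experiments.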

Assay [6] has as its system K562. The assay can be described thus: Induction of erythroid differentiation in human K562 cells assessed as benzidine-positive cells at 8 mM after 6 days. Type of assay: functional. A digest of the protocol:
as §2

Assay [7] relates to K562. The experiment in a line: Induction of erythroid differentiation in human K562 cells assessed as benzidine-positive cells at 0.1 mM after 6 days. It is filed as functional. A digest of the protocol: as §1
Assay [8] concerns K562. The assay can be described thus: Induction of erythroid differentiation in human K562 cells assessed as benzidine-positive cells at 1 mM after 6 days. It is filed as functional. In a few lines: as §1
Assay [9] concerns K562. The experiment in a line: Induction of erythroid differentiation in human K562 cells assessed as benzidine-positive cells at 5 mM after 6 days. It is filed as functional. In a few lines: as §1
In assay [10] the test system is K562. The assay can be described thus: Induction of erythroid differentiation in human K562 cells assessed as benzidine-positive cells at 500 mM after 6 days. It is filed as functional. As to conditions: in the assay text read “500 nM” for “500 mM”. In a few lines:
as §1

Each structure is given as a SMILES string.

As usually defined, the IC50 is the concentration that inhibits the measured activity by half. In the assay with K562 [1], `CCCC(=O)N[C@@H]1[C@H]2OC(C)(C)O[C@H]2O[C@@H]1[C@H](O)CO` gave an IC50 of 0.5 mM. Further, the figures for the Activity in the assay on K562 [2] and in the assay with K562 [3] were 20% and 35%, respectively.
In the case of `COc1ccc(C(=O)N[C@H]2[C@H]3OC(C)(C)O[C@H]3O[C@@H]2[C@H](O)CO)cc1`, the IC50 in the assay on K562 [1] was 2.5 mM. The Activity with K562 [2] was 24%.
Turning to `CC#CC(=O)N[C@@H]1[C@H]2OC(C)(C)O[C@H]2O[C@@H]1[C@H]1COC(C)(C)O1`, the IC50 in the assay with K562 [1] stood at 0.5 mM. Also, in the assay with K562 [2], the Activity is reported as 19%.
On the same counts, the results for `CC(C)CC(=O)N[C@@H]1[C@H]2OC(C)(C)O[C@H]2O[C@@H]1[C@H](O)CO` are 5 mM and 25%.
Regarding `CCCCCC(=O)N[C@@H]1[C@H]2OC(C)(C)O[C@H]2O[C@@H]1[C@H](O)CO`, in the assay on K562 [1], the IC50 came out at 10 mM. In addition, the Activity in the assay on K562 [2] is 28%.
The like results for `CC1(C)O[C@H]2O[C@H]([C@H]3COC(C)(C)O3)[C@@H](NC(=O)C3CCCC3)[C@H]2O1` were, in that order, 1 mM and 21%.
In the case of `CC1(C)O[C@H]2O[C@H]([C@H](O)CO)[C@@H](NC(=O)C(C)(C)C)[C@H]2O1`, the IC50 with K562 [1] was 20 mM. The results for the Activity in the assay on K562 [2] and in the assay with K562 [4] were 25% and 40%, respectively.
Regarding `CC1(C)O[C@H]2O[C@H]([C@H]3COC(C)(C)O3)[C@@H](NC(=O)CCc3ccccc3)[C@H]2O1`, the Activity in the assay on K562 [5] is 49%.
On to `COc1ccc(OC)c(CC(=O)N[C@H]2[C@H]3OC(C)(C)O[C@H]3O[C@@H]2[C@H]2COC(C)(C)O2)c1`, for which the Activity in the assay with K562 [3] amounted to 50%.
Turning to `CC(C)C(=O)N[C@H]1[C@H]2OC(C)(C)O[C@H]2O[C@@H]1[C@H](O)CO`, in the assay on K562 [6], the Activity came out at 66%.
`CO[C@@H]1O[C@H](CNC(=O)C2CC2)[C@@H]2OC(C)(C)O[C@@H]2[C@H]1O` gave a concentration for half-maximal inhibition (IC50) in the assay with K562 [1] of 0.25 mM. The Activity in the assay on K562 [2] worked out at 27%.
On the same counts, the results for `CCC(=O)N[C@@H]1[C@H]2OC(C)(C)O[C@H]2O[C@@H]1[C@H](O)CO` are 30 mM and 20%.
The like results for `CCCCC(=O)N[C@@H]1[C@H]2OC(C)(C)O[C@H]2O[C@@H]1[C@H](O)CO` were, in that order, 5 mM and 18%.
For the molecule `CCC(=O)N[C@H]1[C@H]2OC(C)(C)O[C@H]2O[C@@H]1[C@H]1COC(C)(C)O1`, in the assay with K562 [1], inhibition was half-maximal at 7.5 mM (IC50). In the assay on K562 [2], the Activity came out at 19%.
`CC(C)(C)CC(=O)N[C@@H]1[C@H]2OC(C)(C)O[C@H]2O[C@@H]1[C@H](O)CO` had an IC50 in the assay with K562 [1] of 5 mM. Also, the Activity in the assay with K562 [2] stood at 15%.
`CCCC(=O)N[C@H]1[C@H]2OC(C)(C)O[C@H]2O[C@@H]1[C@H](O)CO` displayed an IC50 in the assay with K562 [1] of 20 mM. In addition, the Activity stood at 20% in the assay with K562 [2] and 40% in the assay on K562 [4].
`CC1(C)O[C@H]2O[C@H]([C@H](O)CO)[C@@H](NC(=O)c3ccc(-c4ccccc4)cc3)[C@H]2O1`: in the assay on K562 [7], the Activity was 33%.
On to `COc1cccc(CC(=O)N[C@H]2[C@H]3OC(C)(C)O[C@H]3O[C@@H]2[C@H]2COC(C)(C)O2)c1`, for which the Activity in the assay with K562 [8] is reported as 43%.
Consider `CC1(C)O[C@H]2O[C@H]([C@H](O)CO)[C@H](NC(=O)C(C)(C)C)[C@H]2O1`, for which the Activity in the assay on K562 [9] worked out at 68%.
Regarding `CCCC(=O)NC[C@H]1O[C@H](OC)[C@H](O)[C@H]2OC(C)(C)O[C@H]21`, in the assay on K562 [1], the midpoint of inhibition, the IC50, lay at 0.1 mM. Also, the Activity in the assay with K562 [2] worked out at 18%.
As to `CCCC(=O)O` [BUTYRIC ACID], in the assay with K562 [1], half-maximal inhibition (IC50) required 2 mM. Moreover, the Activity in the assay on K562 [2] is 32.5%.
As for `Nc1ccn([C@@H]2O[C@H](CO)[C@@H](O)[C@@H]2O)c(=O)n1` [CYTARABINE], the Activity with K562 [2] came out at 78%; with K562 [10] it was 22%.
Molecule `CO[C@H](C(=O)[C@@H](O)[C@@H](C)O)[C@@H]1Cc2cc3cc(O[C@H]4C[C@@H](O[C@@H]5C[C@@H](O)[C@H](O)[C@@H](C)O5)[C@H](O)[C@@H](C)O4)c(C)c(O)c3c(O)c2C(=O)[C@H]1O[C@H]1C[C@@H](O[C@@H]2C[C@@H](O)[C@@H](O[C@@H]3C[C@](C)(O)[C@H](O)[C@@H](C)O3)[C@@H](C)O2)[C@H](O)[C@@H](C)O1` [PLICAMYCIN] displayed an IC50 in the assay on K562 [1] of 0.0001 mM. Moreover, the Activity in the assay on K562 [2] is on record as 86%.
The like results for `CO[C@H]1C[C@@H]2CC[C@@H](C)[C@@](O)(O2)C(=O)C(=O)N2CCCC[C@H]2C(=O)O[C@H]([C@H](C)C[C@@H]2CC[C@@H](O)[C@H](OC)C2)CC(=O)[C@H](C)/C=C(\C)[C@@H](O)[C@@H](OC)C(=O)[C@H](C)C[C@H](C)/C=C/C=C/C=C/1C` [SIROLIMUS] were, in that order, 1 mM and 75.5%.
